Here are results for twelve compounds from ChEMBL document CHEMBL1135804, “Beta-strand mimicking macrocyclic amino acids: templates for protease inhibitors with antiviral activity” (J Med Chem, 2002).

For orientation: IC50 means the point on the concentration scale where inhibition reaches its midpoint. Lower therefore signals higher potency. As a reminder, the Ki is a dissociation constant, usually derived from enzyme kinetics or from competition with a known ligand.

The subject of data set [1] is MT2. Briefly: Concentration required to produce 50% reduction in virion associated RT activity in HIV-1 infected MT2 cells. The data set is classed as functional, cell-based. To be noted: Homo sapiens. In a few lines:
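MT2 cells (5 × 10⁴ per 0.25 mL RF10, RPMI-1640-based) given compound (diluted from 20 mM stock in 60% ethanol), then immediately HIV-1 strain #237288 at 200 TCID₅₀; 37 °C, 5% CO₂, 6–7 days; duplicates. Supernatant virus PEG-precipitated, virion-associated RT activity counted by scintillation; % inhibition versus virus-only controls; IC50 = 50% RT reduction.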

Data set [2] can be described thus: The Water-octanol distribution coefficient at pH6.5. Type of data set: physicochemical. To be noted: pH 6.5, read-out: Log D6.5. In a few lines: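 Value computed by a cited calculation method at pH 6.5, not measured experimentally.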
The target of data set [3] is Human immunodeficiency virus type 1 protease (Human immunodeficiency virus 1, UniProt Q72874). Briefly: Inhibitory activity against HIV-1 protease.

Consider `CC(C)CN(C[C@@H](O)[C@H](Cc1ccccc1)NC(=O)O[C@H]1CCOC1)S(=O)(=O)c1ccc(N)cc1`, for which half-maximal inhibition in data set [1] (IC50) required 30 nM.

`CCCCC(=O)N[C@H]1CCCCOc2ccc(cc2)C[C@@H]([C@H](O)CN(CCC(C)C)S(=O)(=O)c2ccc(NC(C)=O)cc2)NC(=O)[C@H](CCCC)NC1=O` displayed an IC50 in data set [1] of 580 nM. In data set [2], the logD turned out to be 4.6.

In turn, `CCCC[C@@H]1NC(=O)[C@@H](NC(=O)[C@@H](N)CO)CCCCOc2ccc(cc2)C[C@@H]([C@H](O)CN(CCC(C)C)S(=O)(=O)c2ccc(N)cc2)NC1=O` returned an IC50 in data set [1] greater than 10000 nM. Moreover, the affinity in data set [3], expressed as Ki, was 3 nM. Moreover, in data set [2], the logD is 0.6.

`CC(C)CCN(C[C@@H](O)[C@@H]1Cc2ccc(cc2)OCCCC[C@H](N)C(=O)N[C@@H](C(C)C)C(=O)N1)S(=O)(=O)c1ccc(N)cc1` displayed an IC50 in data set [1] greater than 10000 nM. In addition, the Ki in data set [3] is 0.9 nM. The logD in data set [2] came out at 1.

As to `CCCC[C@@H]1NC(=O)[C@@H](NC(=O)OC(C)(C)C)CCCCOc2ccc(cc2)C[C@@H]([C@H](O)CN(CCC(C)C)S(=O)(=O)c2ccc(NC(C)=O)cc2)NC1=O`, the IC50 in data set [1] was found to be 390 nM. In addition, the inhibitory constant (Ki) in data set [3] was determined as 7.5 nM. Further, the logD in data set [2] came out at 4.8.

In data set [1], `CC(=O)N[C@@H](CO)C(=O)N[C@H]1CCCCOc2ccc(cc2)C[C@@H]([C@H](O)CN(CCC(C)C)S(=O)(=O)c2ccc(N)cc2)NC(=O)[C@H](C(C)C)NC1=O` returned an IC50 greater than 10000 nM. In data set [3], this compound yielded a Ki of 0.34 nM. In addition, in data set [2], the logD stood at 0.4.

`CCCOC[C@@H]1NC(=O)[C@@H](NC(=O)OC(C)(C)C)CCCCOc2ccc(cc2)C[C@@H]([C@H](O)CN(CCC(C)C)S(=O)(=O)c2ccc(NC(C)=O)cc2)NC1=O`: the IC50 in data set [1] was found to be 825 nM. The same compound displayed a Ki in data set [3] of 45 nM. Besides, the logD in data set [2] is 3.6.

`CCCC[C@@H]1NC(=O)[C@@H](NC(=O)[C@H](CO)NC(=O)OC(C)(C)C)CCCCOc2ccc(cc2)C[C@@H]([C@H](O)CN(CCC(C)C)S(=O)(=O)c2ccc(NC(C)=O)cc2)NC1=O` gave an IC50 in data set [1] of 2550 nM. In data set [3], the Ki is 12 nM. In data set [2], the logD turned out to be 3.

`CCCC[C@@H]1NC(=O)[C@@H](NC(C)=O)CCCCOc2ccc(cc2)C[C@@H]([C@H](O)CN(CCC(C)C)S(=O)(=O)c2ccc(N)cc2)NC1=O` had an IC50 in data set [1] of 910 nM. Also, affinity in data set [3] was put at a Ki of 2.8 nM. Besides, the logD in data set [2] came to 3.

Compound `CCCOC[C@@H]1NC(=O)[C@@H](N)CCCCOc2ccc(cc2)C[C@@H]([C@H](O)CN(CCC(C)C)S(=O)(=O)c2ccc(N)cc2)NC1=O` had a 50% inhibitory concentration (IC50) in data set [1] greater than 10000 nM. This compound also came in with a Ki in data set [3] of 45 nM. The logD in data set [2] turned out to be 0.5.

In data set [1], `CC(=O)Nc1ccc(S(=O)(=O)N(CCC(C)C)C[C@@H](O)[C@@H]2Cc3ccc(cc3)OCCCC[C@H](NC(=O)OC(C)(C)C)C(=O)N[C@@H](C(C)C)C(=O)N2)cc1` yielded an IC50 of 177 nM. Also, in data set [3], the Ki is 2 nM. Moreover, in data set [2], the logD was determined as 4.1.

Take `CCCC[C@@H]1NC(=O)[C@@H](N)CCCCOc2ccc(cc2)C[C@@H]([C@H](O)CN(CCC(C)C)S(=O)(=O)c2ccc(N)cc2)NC1=O`: the IC50 in data set [1] worked out at 6850 nM. This compound returned a Ki in data set [3] of 0.31 nM. Also, in data set [2], the logD came to 1.7.
